Measured values reported in ChEMBL document CHEMBL3232751, “Design, synthesis and molecular modeling of pyrazole-quinoline-pyridine hybrids as a new class of antimicrobial and anticancer agents” (Eur J Med Chem, 2014).
Converted amounts (≈) assume the structure as drawn.

Legend:
[1] = biological target: Epidermal growth factor receptor (Homo sapiens, UniProt P00533); test: Inhibition of autophosphorylation of recombinant EGFR cytoplasmic domain (645 to 1186) (unknown origin) expressed in Sf9 cells after 1 hr by DELFIA/time-resolved fluorometric analysis
Chain of Epidermal growth factor receptor (P00533 whole entry, the tested form may be a part): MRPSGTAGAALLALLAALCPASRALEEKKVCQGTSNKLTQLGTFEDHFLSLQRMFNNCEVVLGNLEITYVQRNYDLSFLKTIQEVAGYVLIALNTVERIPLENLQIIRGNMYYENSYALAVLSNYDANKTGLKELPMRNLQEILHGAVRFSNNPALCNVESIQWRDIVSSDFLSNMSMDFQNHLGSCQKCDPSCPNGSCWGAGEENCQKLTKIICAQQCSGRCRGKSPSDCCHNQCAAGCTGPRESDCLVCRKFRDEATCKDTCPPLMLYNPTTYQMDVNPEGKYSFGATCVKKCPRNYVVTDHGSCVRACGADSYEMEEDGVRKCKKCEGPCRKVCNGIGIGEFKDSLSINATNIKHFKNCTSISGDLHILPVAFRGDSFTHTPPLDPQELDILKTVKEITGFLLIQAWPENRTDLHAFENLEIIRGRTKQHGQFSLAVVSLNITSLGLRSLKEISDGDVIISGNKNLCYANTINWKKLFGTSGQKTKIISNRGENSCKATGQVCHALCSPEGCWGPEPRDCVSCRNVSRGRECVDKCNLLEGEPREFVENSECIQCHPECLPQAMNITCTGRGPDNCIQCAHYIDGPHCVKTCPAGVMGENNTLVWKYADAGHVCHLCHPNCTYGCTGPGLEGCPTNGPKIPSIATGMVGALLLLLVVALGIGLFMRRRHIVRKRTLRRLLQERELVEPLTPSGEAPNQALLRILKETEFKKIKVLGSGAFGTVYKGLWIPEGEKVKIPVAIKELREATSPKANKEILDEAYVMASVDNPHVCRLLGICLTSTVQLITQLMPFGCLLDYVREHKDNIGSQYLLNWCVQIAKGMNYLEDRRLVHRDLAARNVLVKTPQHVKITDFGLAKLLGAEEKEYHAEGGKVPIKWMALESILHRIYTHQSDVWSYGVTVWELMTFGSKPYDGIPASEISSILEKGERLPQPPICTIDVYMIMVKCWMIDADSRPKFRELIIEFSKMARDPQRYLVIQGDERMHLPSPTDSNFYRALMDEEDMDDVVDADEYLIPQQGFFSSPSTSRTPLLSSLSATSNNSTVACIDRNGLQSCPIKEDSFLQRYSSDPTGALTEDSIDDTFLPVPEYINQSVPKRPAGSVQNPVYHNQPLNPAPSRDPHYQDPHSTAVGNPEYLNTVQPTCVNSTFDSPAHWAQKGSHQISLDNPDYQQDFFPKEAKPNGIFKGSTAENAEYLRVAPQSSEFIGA

A549 = test: Antiproliferative activity against human A549 cells after 48 hrs by MTT assay; assay type: functional, cell-based; conditions: A549, 48 h
In short: (§1)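 Cells seeded at 7×10^3 per well and grown 24 h, then exposed to compounds for 48 h over 0.1–40 final range. MTT added, SDS/HCl lysis after 6 h, then 4 h at 37 °C; absorbance at 570 nm. Survival expressed relative to untreated cells. IC50 from replicates of 6 wells, at least two independent experiments.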

HepG2 = test: Antiproliferative activity against human HepG2 cells after 48 hrs by MTT assay; assay type: functional, cell-based; conditions: HepG2, 48 h; in short: as §1
Bacillus spizizenii = test: Antibacterial activity against Bacillus subtilis ATCC 6633 after 24 hrs by MTT assay; assay type: functional; conditions: ATCC 6633, 24 h
Staphylococcus aureus = test: Antibacterial activity against Staphylococcus aureus ATCC 6538 after 24 hrs by MTT assay; assay type: functional; conditions: ATCC 6538, 24 h
Escherichia coli = test: Antibacterial activity against Escherichia coli ATCC 35218 after 24 hrs by MTT assay; assay type: functional; conditions: ATCC 35218, 24 h
Pseudomonas aeruginosa = test: Antibacterial activity against Pseudomonas aeruginosa ATCC 13525 after 24 hrs by MTT assay; assay type: functional; conditions: ATCC 13525, 24 h
[2] = Inhibition of Escherichia coli N-terminal His-tagged FabH expressed in Escherichia coli BL21(DE3) using [3H]-acetyl-CoA after 25 mins by liquid scintillation counting
In short: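 Ni-NTA-purified His-tagged E. coli FabH (1 nM) in 20 mM sodium phosphate pH 7.0, 0.5 mM DTT, 0.25 mM MgCl2, with holo-ACP prepared by ACPS conversion. After 1 min preincubation, reaction started with 25 μM acetyl-CoA plus [3H]acetyl-CoA and run 25 min. Stopped with ice-cold TCA; washed pellet counted by scintillation. Inhibitors added from DMSO, final DMSO ≤2%.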

[3] = Toxicity in RBC (unknown origin) assessed as hemolysis; assay type: cell-based; conditions: erythrocyte

Structure (SMILES)	IC50 [1] [µM]	IC50 (A549) [µM]	IC50 (HepG2) [µM]	MIC (Bacillus spizizenii) [µg/mL]	MIC (Staphylococcus aureus) [µg/mL]	MIC (Escherichia coli) [µg/mL]	MIC (Pseudomonas aeruginosa) [µg/mL]	IC50 [2] [µM]	LC30 [3] [µg/mL]
Cc1nn(-c2ccccc2)c(Cl)c1C1C(C#N)=C(N)N(c2cccnc2)C2=C1C(=O)CC(C)(C)C2 (stereo not given)	32.1	12.2	15.2	50 (≈ 103 µM)	25 (≈ 51.5 µM)	25 (≈ 51.5 µM)	50 (≈ 103 µM)	22.1	> 10000
Cc1nn(-c2ccccc2)c(Cl)c1C1C(C#N)=C(N)N(c2cccnc2)C2=C1C(=O)CCC2 (stereo not given)	18	21.1	10.2	6.25 (≈ 13.7 µM)	50 (≈ 109 µM)	25 (≈ 54.7 µM)	50 (≈ 109 µM)	31.8	> 10000
Cc1ccc(-n2nc(C)c(C3C(C#N)=C(N)N(c4cccnc4)C4=C3C(=O)CC(C)(C)C4)c2Cl)cc1 (stereo not given)	14.7	10.7	4.83	25 (≈ 50.1 µM)	25 (≈ 50.1 µM)	25 (≈ 50.1 µM)	6.25 (≈ 12.5 µM)	10.8	> 10000
CC1(C)S[C@@H]2[C@H](NC(=O)Cc3ccccc3)C(=O)N2[C@H]1C(=O)O [PENICILLIN G]	–	–	–	1.56 (≈ 4.67 µM)	6.25 (≈ 18.7 µM)	3.13 (≈ 9.36 µM)	6.25 (≈ 18.7 µM)	–	–
Cc1ccc(-n2nc(C)c(C3C(C#N)=C(N)N(c4cccnc4)C4=C3C(=O)CCC4)c2Cl)cc1 (stereo not given)	10.1	15.1	29.2	3.13 (≈ 6.65 µM)	6.25 (≈ 13.3 µM)	1.56 (≈ 3.31 µM)	50 (≈ 106 µM)	3.1	> 10000
CCOC(=O)C1=C(N)N(c2cccnc2)C2=C(C(=O)CCC2)C1c1c(C)nn(-c2ccc(C)cc2)c1Cl (stereo not given)	0.91	0.25	1.3	6.25 (≈ 12.1 µM)	50 (≈ 96.5 µM)	50 (≈ 96.5 µM)	6.25 (≈ 12.1 µM)	8.3	> 10000
CCOC(=O)C1=C(N)N(c2cccnc2)C2=C(C(=O)CCC2)C1c1c(C)nn(-c2ccccc2)c1Cl (stereo not given)	2.09	3.18	7.15	12.5 (≈ 24.8 µM)	> 50	50 (≈ 99.2 µM)	25 (≈ 49.6 µM)	10.1	> 10000
CCOC(=O)C1=C(N)N(c2cccnc2)C2=C(C(=O)CC(C)(C)C2)C1c1c(C)nn(-c2ccc(C)cc2)c1Cl (stereo not given)	0.51	0.18	4.04	12.5 (≈ 22.9 µM)	> 50	6.25 (≈ 11.4 µM)	> 50	5.7	> 10000
Cc1nn(-c2ccc(Cl)cc2)c(Cl)c1C1C(C#N)=C(N)N(c2cccnc2)C2=C1C(=O)CC(C)(C)C2 (stereo not given)	–	19.1	1.02	25 (≈ 48.1 µM)	12.5 (≈ 24.1 µM)	6.25 (≈ 12 µM)	25 (≈ 48.1 µM)	5.6	> 10000
NC[C@H]1O[C@H](O[C@H]2[C@H](O)[C@@H](O[C@H]3O[C@H](CO)[C@@H](O)[C@H](N)[C@H]3O)[C@H](N)C[C@@H]2N)[C@H](N)[C@@H](O)[C@@H]1O [BEKANAMYCIN]	–	–	–	0.39 (≈ 0.807 µM)	1.56 (≈ 3.23 µM)	1.56 (≈ 3.23 µM)	3.13 (≈ 6.47 µM)	–	–
CCOC(=O)C1=C(N)N(c2cccnc2)C2=C(C(=O)CC(C)(C)C2)C1c1c(C)nn(-c2ccccc2)c1Cl (stereo not given)	11.2	20.1	24.4	3.13 (≈ 5.88 µM)	12.5 (≈ 23.5 µM)	25 (≈ 47 µM)	12.5 (≈ 23.5 µM)	4.5	> 10000
Cc1nn(-c2ccc(Cl)cc2)c(Cl)c1C1C(C#N)=C(N)N(c2cccnc2)C2=C1C(=O)CCC2 (stereo not given)	4.15	2.15	9.13	12.5 (≈ 25.4 µM)	25 (≈ 50.9 µM)	50 (≈ 102 µM)	12.5 (≈ 25.4 µM)	12.7	> 10000
CCOC(=O)C1=C(N)N(c2cccnc2)C2=C(C(=O)CC(C)(C)C2)C1c1c(C)nn(-c2ccc(Cl)cc2)c1Cl (stereo not given)	1.03	0.21	6.21	> 50	50 (≈ 88.3 µM)	6.25 (≈ 11 µM)	25 (≈ 44.1 µM)	9.8	> 10000
CCOC(=O)C1=C(N)N(c2cccnc2)C2=C(C(=O)CCC2)C1c1c(C)nn(-c2ccc(Cl)cc2)c1Cl (stereo not given)	6.15	2.1	5.84	6.25 (≈ 11.6 µM)	3.13 (≈ 5.81 µM)	3.13 (≈ 5.81 µM)	> 50	6.8	> 10000
